Eight molecules from ChEMBL document CHEMBL1154675, “Identification of death-associated protein kinases inhibitors using structure-based virtual screening” (J Med Chem, 2009) can be followed below.

In experiment [1] the target is T1, Death-associated protein kinase 3 (Homo sapiens, UniProt O43293). The experiment in a line: Inhibition of DAPK3 at 1 uM. An outline of the steps: (§1)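 Single-concentration screen of recombinant DAPK3 in the standard Z'-LYTE Ser/Thr 13 peptide reaction: peptide substrate and ATP in 50 mM HEPES pH 7.4, 10 mM MgCl2, 0.01% Brij-35, 0.5% DMSO. Percent inhibition of enzyme activity was read at the stated final compound concentration.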
Target sequence in this assay (O43293 whole entry, looked up): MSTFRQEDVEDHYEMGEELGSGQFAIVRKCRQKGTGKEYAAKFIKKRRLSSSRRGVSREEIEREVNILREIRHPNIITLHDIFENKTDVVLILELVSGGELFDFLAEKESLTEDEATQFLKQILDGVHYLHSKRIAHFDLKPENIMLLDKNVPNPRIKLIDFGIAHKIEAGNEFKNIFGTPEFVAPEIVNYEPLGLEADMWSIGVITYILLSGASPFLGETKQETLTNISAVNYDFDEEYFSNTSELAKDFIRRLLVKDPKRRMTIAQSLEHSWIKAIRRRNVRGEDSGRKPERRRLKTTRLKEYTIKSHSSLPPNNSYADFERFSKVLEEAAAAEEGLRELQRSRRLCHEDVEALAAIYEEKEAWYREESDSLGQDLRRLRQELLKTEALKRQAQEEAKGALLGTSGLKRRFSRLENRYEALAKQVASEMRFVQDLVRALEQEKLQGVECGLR

Experiment [2] concerns the target T1, Death-associated protein kinase 3. Kind of experiment: Inhibition of DAPK3 at 10 uM. An outline of the steps:
as §1
Target sequence in this assay (O43293 whole entry, looked up): as above

Experiment [3] addresses RAC-alpha serine/threonine-protein kinase (Homo sapiens) (UniProt P31749). The experiment in a line: Inhibition of AKT1 at 10 uM.
Experiment [4] concerns the target Tyrosine-protein kinase Fyn (Homo sapiens) (UniProt P06241). Kind of experiment: Inhibition of FYN at 10 uM. An outline of the steps:
(§2)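 Selectivity panel run with ProfilerPro kinase kits following the kit protocol. Activity against each kinase was reported as an IC50 range: below 1 μM, between 1 and 10 μM, or above 10 μM.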

The target of experiment [5] is Mitogen-activated protein kinase 14 (Homo sapiens) (UniProt Q16539). The experiment in a line: Inhibition of p38alpha at 10 uM.
For experiment [6], the target named is Hepatocyte growth factor receptor (Homo sapiens) (UniProt P08581). The experiment in a line: Inhibition of MET at 10 uM. An outline of the steps: as §2
Sequence of Hepatocyte growth factor receptor (Homo sapiens) (P08581 whole entry): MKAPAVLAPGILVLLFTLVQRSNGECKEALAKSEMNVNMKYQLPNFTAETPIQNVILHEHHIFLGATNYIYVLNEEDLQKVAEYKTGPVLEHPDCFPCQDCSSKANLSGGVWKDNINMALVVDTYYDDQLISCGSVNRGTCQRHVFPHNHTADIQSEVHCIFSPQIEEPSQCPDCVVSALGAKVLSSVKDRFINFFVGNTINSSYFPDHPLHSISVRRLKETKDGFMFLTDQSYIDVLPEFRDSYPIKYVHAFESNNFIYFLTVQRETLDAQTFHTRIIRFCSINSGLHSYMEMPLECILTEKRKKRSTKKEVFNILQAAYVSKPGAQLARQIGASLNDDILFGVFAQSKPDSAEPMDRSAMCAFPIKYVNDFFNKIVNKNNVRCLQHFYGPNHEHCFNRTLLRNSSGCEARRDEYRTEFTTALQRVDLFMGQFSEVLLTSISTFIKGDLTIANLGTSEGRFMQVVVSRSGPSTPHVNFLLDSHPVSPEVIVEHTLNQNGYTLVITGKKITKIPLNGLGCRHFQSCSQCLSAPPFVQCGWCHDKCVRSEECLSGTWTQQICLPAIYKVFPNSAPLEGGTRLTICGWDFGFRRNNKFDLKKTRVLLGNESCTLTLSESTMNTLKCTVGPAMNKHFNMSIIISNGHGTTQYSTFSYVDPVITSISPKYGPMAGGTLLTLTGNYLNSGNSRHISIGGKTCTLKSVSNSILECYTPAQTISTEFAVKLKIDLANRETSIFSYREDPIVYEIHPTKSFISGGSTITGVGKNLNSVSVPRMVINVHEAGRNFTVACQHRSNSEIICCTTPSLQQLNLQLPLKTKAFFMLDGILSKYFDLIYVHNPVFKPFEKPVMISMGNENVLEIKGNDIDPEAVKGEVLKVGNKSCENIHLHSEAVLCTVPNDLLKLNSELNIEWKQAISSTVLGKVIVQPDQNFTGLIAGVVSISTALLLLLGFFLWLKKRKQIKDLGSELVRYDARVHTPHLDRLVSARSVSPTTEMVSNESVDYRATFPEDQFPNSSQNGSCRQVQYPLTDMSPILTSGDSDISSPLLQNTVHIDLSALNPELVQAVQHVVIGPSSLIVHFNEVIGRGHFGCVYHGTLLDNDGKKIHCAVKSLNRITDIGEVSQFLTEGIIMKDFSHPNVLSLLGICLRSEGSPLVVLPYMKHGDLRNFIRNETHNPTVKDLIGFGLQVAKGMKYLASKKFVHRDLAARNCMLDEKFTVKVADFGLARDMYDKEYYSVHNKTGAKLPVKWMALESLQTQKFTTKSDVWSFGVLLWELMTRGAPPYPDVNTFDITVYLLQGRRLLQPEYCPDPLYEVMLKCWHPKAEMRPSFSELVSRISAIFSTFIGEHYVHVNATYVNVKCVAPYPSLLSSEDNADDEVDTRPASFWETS
Experiment [7] has as its target Serine/threonine-protein kinase MARK1 (Homo sapiens) (UniProt Q9P0L2). Kind of experiment: Inhibition of MARK1 at 10 uM.
Experiment [8] is described as follows: Inhibition of PKA at 10 uM.
In experiment [9] the target is Serine/threonine-protein kinase PAK 2 (Homo sapiens) (UniProt Q13177). The experiment in a line: Inhibition of PAK2 at 10 uM.
For experiment [10], the target named is Insulin-like growth factor 1 receptor (Homo sapiens) (UniProt P08069). Kind of experiment: Inhibition of IGF1R at 10 uM.
The target of experiment [11] is Glycogen synthase kinase-3 beta (Homo sapiens) (UniProt P49841). Kind of experiment: Inhibition of GSK3-beta at 10 uM.
Experiment [12] deals with Serine/threonine-protein kinase D2 (Homo sapiens) (UniProt Q9BZL6). Kind of experiment: Inhibition of PKD2 at 10 uM.
Experiment [13] has as its target MAP/microtubule affinity-regulating kinase 3 (Homo sapiens) (UniProt P27448). Kind of experiment: Inhibition of c-TAK1 at 10 uM. An outline of the steps: as §2
Experiment [14] has as its target MAP kinase-activated protein kinase 5 (Homo sapiens) (UniProt Q8IW41). The experiment in a line: Inhibition of PRAK at 10 uM. An outline of the steps: as §2
Experiment [15] addresses Tyrosine-protein kinase SYK (Homo sapiens) (UniProt P43405). The experiment in a line: Inhibition of SYK at 10 uM.
For experiment [16], the target named is Rho-associated protein kinase 2 (Homo sapiens) (UniProt O75116). Kind of experiment: Inhibition of ROCK2 at 10 uM.
The target in experiment [17] is Mitogen-activated protein kinase 3 (Homo sapiens) (UniProt P27361). Kind of experiment: Inhibition of Erk1 at 10 uM.
In experiment [18] the target is Calcium/calmodulin-dependent protein kinase type IV (Homo sapiens) (UniProt Q16566). The experiment in a line: Inhibition of CAMK4 at 10 uM. An outline of the steps:
as §2

Experiment [19] in a line: Inhibition of p70S6K. An outline of the steps:
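Selectivity panel of kinases run with a commercial profiling kit according to the kit protocol. Inhibition is reported only as IC50 bands: below 1 μM, 1–10 μM, or above 10 μM.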

Experiment [20] has as its target Serine/threonine-protein kinase Sgk1 (Homo sapiens, UniProt O00141). Kind of experiment: Inhibition of SGK1. An outline of the steps:
as §2

Experiment [21] deals with Ribosomal protein S6 kinase alpha-1 (Homo sapiens) (UniProt Q15418). Kind of experiment: Inhibition of RSK1 at 10 uM. An outline of the steps: as §2
The nature of experiment [22]: Inhibition of AMPK at 10 uM.
Experiment [23] addresses Casein kinase I isoform delta (Homo sapiens, UniProt P48730). The experiment in a line: Inhibition of CK1delta. An outline of the steps:
as §2

The target in experiment [24] is Protein kinase C beta type (Homo sapiens) (UniProt P05771). Kind of experiment: Inhibition of PKCbeta2 at 10 uM.
Experiment [25] addresses Cyclin-dependent kinase 2 (Homo sapiens) (UniProt P24941). Kind of experiment: Inhibition of CDK2 at 10 uM. An outline of the steps:
as §2

Experiment [26] concerns the target Interleukin-1 receptor-associated kinase 4 (Homo sapiens) (UniProt Q9NWZ3). The experiment in a line: Inhibition of IRAK4 at 10 uM. An outline of the steps:
as §2

Experiment [27] addresses RAC-beta serine/threonine-protein kinase (Homo sapiens) (UniProt P31751). Kind of experiment: Inhibition of AKT2 at 10 uM.
Experiment [28] addresses Mitogen-activated protein kinase kinase kinase kinase 4 (Homo sapiens) (UniProt O95819). Kind of experiment: Inhibition of HGK at 10 uM.
Experiment [29] deals with Serine/threonine-protein kinase pim-2 (Homo sapiens) (UniProt Q9P1W9). The experiment in a line: Inhibition of PIM2 at 10 uM.
Experiment [30] is described as follows: Inhibition of PKGalpha at 10 uM.
Experiment [31] deals with Ribosomal protein S6 kinase alpha-5 (Homo sapiens) (UniProt O75582). Kind of experiment: Inhibition of MSK1 at 10 uM. An outline of the steps: as §2
In experiment [32] the target is Dual specificity tyrosine-phosphorylation-regulated kinase 1A (Homo sapiens, UniProt Q13627). Kind of experiment: Inhibition of […]. An outline of the steps:
as §2

The target in experiment [33] is Proto-oncogene tyrosine-protein kinase Src (Homo sapiens) (UniProt P12931). Kind of experiment: Inhibition of SRC at 10 uM.
Sequence of Proto-oncogene tyrosine-protein kinase Src (Homo sapiens) (P12931 2-536 limits assumed): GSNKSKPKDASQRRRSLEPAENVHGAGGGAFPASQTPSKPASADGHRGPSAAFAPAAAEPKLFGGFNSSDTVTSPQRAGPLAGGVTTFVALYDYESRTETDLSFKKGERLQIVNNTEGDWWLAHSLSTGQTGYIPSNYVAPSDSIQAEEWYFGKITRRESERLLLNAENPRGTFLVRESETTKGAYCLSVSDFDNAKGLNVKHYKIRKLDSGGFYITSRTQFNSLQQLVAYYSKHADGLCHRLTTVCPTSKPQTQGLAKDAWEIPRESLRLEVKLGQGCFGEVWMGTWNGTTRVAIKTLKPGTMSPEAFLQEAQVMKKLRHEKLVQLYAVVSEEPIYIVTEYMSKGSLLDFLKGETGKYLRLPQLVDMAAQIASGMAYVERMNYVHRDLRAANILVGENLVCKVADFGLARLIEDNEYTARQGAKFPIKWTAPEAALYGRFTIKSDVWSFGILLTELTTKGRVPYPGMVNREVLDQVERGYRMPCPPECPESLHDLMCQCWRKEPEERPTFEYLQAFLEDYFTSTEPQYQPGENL
Experiment [34] addresses Tyrosine-protein kinase Lck (Homo sapiens) (UniProt P06239). The experiment in a line: Inhibition of LCK at 10 uM. An outline of the steps:
as §2

A short description of experiment [35]: Inhibition of CAMK2 at 10 uM.
Experiment [36] addresses Aurora kinase A (Homo sapiens) (UniProt O14965). Kind of experiment: Inhibition of AurA at 10 uM.
For experiment [37], the target named is Serine/threonine-protein kinase Chk2 (Homo sapiens) (UniProt O96017). The experiment in a line: Inhibition of CHK2 at 10 uM. An outline of the steps: as §2
The target in experiment [38] is Serine/threonine-protein kinase 3 (Homo sapiens) (UniProt Q13188). Kind of experiment: Inhibition of MST2 at 10 uM. An outline of the steps: as §2
For experiment [39], the target named is Mitogen-activated protein kinase 1 (Homo sapiens, UniProt P28482). The experiment in a line: Inhibition of Erk2. An outline of the steps: as §2
The target of experiment [40] is Vascular endothelial growth factor receptor 2 (Homo sapiens, UniProt P35968). The experiment in a line: Inhibition of KDR. An outline of the steps:
as §2

Experiment [41] addresses RAF proto-oncogene serine/threonine-protein kinase (Homo sapiens) (UniProt P04049). The experiment in a line: Inhibition of c-Raf at 10 uM.
Experiment [42] deals with Protein kinase C zeta type (Homo sapiens) (UniProt Q05513). The experiment in a line: Inhibition of PKCzeta at 10 uM.
The target in experiment [43] is MAP kinase-activated protein kinase 2 (Homo sapiens) (UniProt P49137). Kind of experiment: Inhibition of MAPKAPK2 at 10 uM. An outline of the steps:
as §2

The target in experiment [44] is Fibroblast growth factor receptor 1 (Homo sapiens, UniProt P11362). The experiment in a line: Inhibition of FGFR1. An outline of the steps: as §2
Sequence of Fibroblast growth factor receptor 1 (P11362 whole entry): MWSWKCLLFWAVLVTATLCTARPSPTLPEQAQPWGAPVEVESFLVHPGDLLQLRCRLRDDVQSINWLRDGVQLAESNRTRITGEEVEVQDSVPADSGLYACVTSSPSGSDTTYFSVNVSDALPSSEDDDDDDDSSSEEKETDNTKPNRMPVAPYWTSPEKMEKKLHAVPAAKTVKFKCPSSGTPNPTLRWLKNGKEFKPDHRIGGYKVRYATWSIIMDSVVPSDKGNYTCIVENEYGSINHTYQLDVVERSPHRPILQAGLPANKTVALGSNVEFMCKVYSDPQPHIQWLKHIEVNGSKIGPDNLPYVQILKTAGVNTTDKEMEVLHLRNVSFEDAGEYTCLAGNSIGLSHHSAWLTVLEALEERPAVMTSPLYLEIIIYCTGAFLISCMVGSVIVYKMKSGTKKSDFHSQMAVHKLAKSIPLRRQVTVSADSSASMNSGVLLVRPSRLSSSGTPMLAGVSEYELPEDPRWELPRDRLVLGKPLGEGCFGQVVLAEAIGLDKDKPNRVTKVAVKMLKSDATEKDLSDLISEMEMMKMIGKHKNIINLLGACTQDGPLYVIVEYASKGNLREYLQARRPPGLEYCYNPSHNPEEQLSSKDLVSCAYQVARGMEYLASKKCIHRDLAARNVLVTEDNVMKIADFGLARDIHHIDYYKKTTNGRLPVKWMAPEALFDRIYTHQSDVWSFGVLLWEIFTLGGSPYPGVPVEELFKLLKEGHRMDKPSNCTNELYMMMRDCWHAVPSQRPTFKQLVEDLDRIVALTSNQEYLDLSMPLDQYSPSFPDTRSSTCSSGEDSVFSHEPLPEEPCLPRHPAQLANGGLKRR
The target of experiment [45] is T1, Death-associated protein kinase 3. The experiment in a line: Inhibition of DAPK3. An outline of the steps:
(§3)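 IC50 runs used the Z'-LYTE Ser/Thr 13 peptide format. Human recombinant DAPK1 was at 2.6 μg/mL final; DAPK3 was recombinant. Each kinase was incubated with 10 μM ATP and a range of inhibitor concentrations in 50 mM HEPES pH 7.4, 10 mM MgCl2, 0.01% Brij-35, 0.5% DMSO, with peptide substrate.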
Target sequence in this assay (O43293 whole entry): as the sequence (O43293 whole entry, looked up) above

The target in experiment [46] is Death-associated protein kinase 1 (Homo sapiens, UniProt P53355). Kind of experiment: Inhibition of DAPK1. An outline of the steps: as §3
For experiment [47], the target named is Insulin receptor (Homo sapiens) (UniProt P06213). The experiment in a line: Inhibition of INSR at 10 uM.
Experiment [48] concerns the target Tyrosine-protein kinase ABL1 (Homo sapiens) (UniProt P00519). The experiment in a line: Inhibition of ABL at 10 uM.
Experiment [49] has as its target Serine/threonine-protein kinase Chk1 (Homo sapiens) (UniProt O14757). Kind of experiment: Inhibition of CHK1 at 10 uM. An outline of the steps: as §2
The target of experiment [50] is Tyrosine-protein kinase Lyn (Homo sapiens) (UniProt P07948). The experiment in a line: Inhibition of LYN at 10 uM. An outline of the steps: as §2
Sequence of Tyrosine-protein kinase Lyn (Homo sapiens) (P07948 2-512 limits assumed): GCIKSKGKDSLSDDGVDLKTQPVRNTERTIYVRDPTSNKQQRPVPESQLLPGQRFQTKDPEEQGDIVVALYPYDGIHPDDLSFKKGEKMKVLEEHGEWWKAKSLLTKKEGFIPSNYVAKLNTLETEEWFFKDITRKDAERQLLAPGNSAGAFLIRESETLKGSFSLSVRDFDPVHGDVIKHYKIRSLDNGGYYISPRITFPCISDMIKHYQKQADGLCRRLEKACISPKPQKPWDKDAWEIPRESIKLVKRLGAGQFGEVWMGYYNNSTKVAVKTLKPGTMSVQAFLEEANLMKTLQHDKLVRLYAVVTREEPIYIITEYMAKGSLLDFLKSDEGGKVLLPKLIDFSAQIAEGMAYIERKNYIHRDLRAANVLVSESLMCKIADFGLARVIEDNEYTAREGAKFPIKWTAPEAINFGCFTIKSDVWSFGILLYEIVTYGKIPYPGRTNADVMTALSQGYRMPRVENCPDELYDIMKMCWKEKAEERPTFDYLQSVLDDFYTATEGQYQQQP
The target of experiment [51] is Tyrosine-protein kinase BTK (Homo sapiens) (UniProt Q06187). Kind of experiment: Inhibition of BTK at 10 uM. An outline of the steps: as §2
Sequence of Tyrosine-protein kinase BTK (Homo sapiens) (Q06187 whole entry): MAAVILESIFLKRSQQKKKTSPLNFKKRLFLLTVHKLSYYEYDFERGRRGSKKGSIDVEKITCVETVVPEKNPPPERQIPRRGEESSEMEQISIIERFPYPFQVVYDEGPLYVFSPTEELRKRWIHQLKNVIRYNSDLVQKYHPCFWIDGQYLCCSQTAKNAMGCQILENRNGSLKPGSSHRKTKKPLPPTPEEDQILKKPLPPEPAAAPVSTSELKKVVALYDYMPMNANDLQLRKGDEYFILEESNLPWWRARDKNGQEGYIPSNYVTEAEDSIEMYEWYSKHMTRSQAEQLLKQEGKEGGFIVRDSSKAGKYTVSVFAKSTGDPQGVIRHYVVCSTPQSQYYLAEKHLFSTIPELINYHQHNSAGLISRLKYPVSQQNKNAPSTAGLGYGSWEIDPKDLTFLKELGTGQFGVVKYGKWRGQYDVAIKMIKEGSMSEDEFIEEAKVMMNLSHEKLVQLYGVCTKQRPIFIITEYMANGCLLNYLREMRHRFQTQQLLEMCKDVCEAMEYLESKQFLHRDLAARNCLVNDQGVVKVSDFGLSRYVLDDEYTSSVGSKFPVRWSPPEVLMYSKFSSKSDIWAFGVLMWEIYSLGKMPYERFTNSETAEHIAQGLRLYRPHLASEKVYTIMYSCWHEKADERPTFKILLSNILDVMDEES
Experiment [52] deals with Receptor-type tyrosine-protein kinase FLT3 (Homo sapiens) (UniProt P36888). The experiment in a line: Inhibition of FLT3 at 10 uM.

Calls of active or inactive are those of the source. The rule behind the calls is not given here.

Sequence of Serine/threonine-protein kinase Chk1 (Homo sapiens) (O14757 whole entry): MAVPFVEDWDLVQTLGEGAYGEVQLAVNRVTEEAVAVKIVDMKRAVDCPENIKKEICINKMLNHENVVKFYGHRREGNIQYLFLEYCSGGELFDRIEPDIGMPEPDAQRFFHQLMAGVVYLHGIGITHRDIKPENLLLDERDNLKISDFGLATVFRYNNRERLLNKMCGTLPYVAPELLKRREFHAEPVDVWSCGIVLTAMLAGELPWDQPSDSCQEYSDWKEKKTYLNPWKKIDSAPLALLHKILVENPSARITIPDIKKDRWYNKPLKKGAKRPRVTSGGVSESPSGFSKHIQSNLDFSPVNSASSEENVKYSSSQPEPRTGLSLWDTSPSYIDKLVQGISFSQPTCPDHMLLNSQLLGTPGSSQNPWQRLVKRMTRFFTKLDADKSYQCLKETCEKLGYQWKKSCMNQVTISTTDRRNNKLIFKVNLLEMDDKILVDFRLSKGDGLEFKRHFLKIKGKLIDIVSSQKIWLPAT

By inhibition is commonly meant the change of the read-out against control, counted positive when it falls. Turning to `Cc1ccccc1C1=N/C(=C\c2cccnc2)C(=O)O1`, the inhibition worked out at 3% in experiment [1] and 58% in [2].

`Cc1c(O)ccc2c(CN3CCN(C)CC3)cc(=O)oc12`: the inhibition in experiment [1] is 12%; in [2], 54%.

As to `Cc1ccc2nc(-c3ccncc3)cc(C(=O)O)c2c1`, the results for the inhibition in experiment [1] and in [2] were 3% and 58%, respectively.

In the case of `O=C1OC(c2ccccc2)=N/C1=C\c1cccnc1`, the results for the inhibition in experiment [1] and in experiment [2] were 71% and 84%, respectively.

In the case of `O=C1OC(C23CC4CC(CC(C4)C2)C3)=N/C1=C\c1cccnc1`, the inhibition in experiment [1] amounted to 3%; in experiment [2], 58%.

As to `O=C1OC(c2cccc(Cl)c2[N+](=O)[O-])=N/C1=C\c1cccnc1`, the inhibition in experiment [1] was found to be 3%; in experiment [2], 58%.

One may read the IC50 as the concentration at which inhibition is half-maximal. High values mean weaker potency, low ones greater potency. Regarding `O=C1OC(/C=C/c2ccccc2)=NC/1=C\c1cccnc1`, the inhibition result in [3], in [4], in [5], in experiment [6], in experiment [7] and in [8] was “inactive” throughout. The inhibition entry in experiment [9], in experiment [10], in experiment [11], in [12], in experiment [13] and in [14] was “inactive” in each case. Moreover, the inhibition entry in experiment [15], in experiment [16], in experiment [17], in experiment [18], in [21] and in experiment [22] was “inactive” throughout. The inhibition result in experiment [24], in experiment [25], in experiment [26], in experiment [27], in [28] and in [29] was “inactive” in each case. In addition, the inhibition entry in experiment [30], in [31], in [33], in experiment [34], in experiment [35] and in [36] was “inactive” each time. The inhibition entry in experiment [37], in experiment [38], in experiment [41], in experiment [42], in experiment [43] and in experiment [47] was “inactive” throughout. Also, the inhibition result in experiment [48], in experiment [49], in experiment [50], in [51] and in experiment [52] was “inactive” in each case. Besides, the results for the inhibition in experiment [1] and in experiment [2] were 3% and 58%, respectively. For the same molecule, the IC50 in experiment [19] is less than 10 µM; in experiment [20], greater than 10 µM; in [23], greater than 10 µM; in [32], greater than 10 µM; in experiment [39], greater than 10 µM; in experiment [40], greater than 10 µM. Also, the results for the IC50 in experiment [44], in [45] and in experiment [46] were greater than 10 µM, less than 1 µM and less than 1 µM, respectively.

For the molecule `Cc1cccc2c(C(=O)O)cc(-c3ccncc3)nc12`, the inhibition is 2% in experiment [1] and 72% in [2].
